How the values were obtained:
Type in all cases: cell-based
Parameters in all cases: scale not given: the % may be the effect or the level left
Autotaxin (Homo sapiens) [1] = molecular target: Autotaxin (Homo sapiens) (UniProt Q13822); assay: Activity of human autotaxin in human […] cells assessed as effect on enzyme-mediated of FS3 hydrolysis at 10 uM
In short: (§1)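 ATX source: serum-free conditioned medium from MDA-MB-435 cells (24-30 h), with 20% ethylene glycol added, concentrated ~10-fold and exchanged into 50 mM Tris pH 7.4. Assay: FS-3 substrate 1 μM final, fatty-acid-free BSA 30 μM, Tris pH 8 buffer with Mg2+, Ca2+, K+ and NaCl. Read fluorescence at ex 485/em 538 nm every 5 min. % inhibition vs vehicle at 1 h, after no-medium background subtraction; mean ± SD, ≥3 wells.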

Autotaxin (Homo sapiens) [2] = molecular target: Autotaxin (Homo sapiens) (UniProt Q13822); assay: Activity of human autotaxin in human […] cells assessed as effect on enzyme-mediated of FS3 hydrolysis at 0.1 uM; in short: as §1
Autotaxin (Homo sapiens) [3] = molecular target: Autotaxin (Homo sapiens) (UniProt Q13822); assay: Activity of human autotaxin in human […] cells assessed as effect on enzyme-mediated of FS3 hydrolysis at 1 uM; in short: as §1

| Structure (SMILES) | Activity (Autotaxin (Homo sapiens) [1]) [%] | Activity (Autotaxin (Homo sapiens) [2]) [%] | Activity (Autotaxin (Homo sapiens) [3]) [%] |
| --- | --- | --- | --- |
| CCCCCCCCCCCCCCCCOP(=O)([O-])OCC[N+](C)(C)C | 92 | 114 | 113 |
| CCCCCCCCC/C=C/CCCCCCCC(=O)OC[C@@H](O)COP(=O)([O-])OCC[N+](C)(C)C | 17 | 92 | 55 |
| CCCCCCC(=O)OC[C@@H](O)COP(=O)([O-])OCC[N+](C)(C)C | 97 | 104 | 100 |
| CCCCCCCCCCCCCCCCOP(=O)([O-])NCC[N+](C)(C)C | 77 | 81 | 81 |
| CCCCCCCCCCCCCCCCCOC[C@@H](O)COP(=O)([O-])OCC[N+](C)(C)C | 49 | 100 | 89 |
| CCCCCCCCC/C=C/CCCCCCCC(=O)OC[C@@H](O)COP(=O)(O)O | 2 | 90 | 23 |
| CCCCCCCCCCCCCCOP(=O)([O-])CCC[N+](C)(C)C | 71 | 94 | 90 |
| CCCCCCCCCCCCCCCCOC[C@H](O)COP(=O)([O-])CCC[N+](C)(C)C | 76 | 82 | 86 |
| CCCCCCCCCCCCCCCCC(=O)OC[C@@H](O)COP(=O)([O-])OCC[N+](C)(C)C | 36 | 109 | 89 |
| CCCCCCCCCCCCCCOP(=O)([O-])NCC[N+](C)(C)C | 75 | 89 | 90 |
| CCCCCCCCCCCCCCCCCCC(=O)OC[C@@H](O)COP(=O)(O)O | 36 | 89 | 74 |
| CCCCCCCCCCCCCCCCC(=O)OC[C@@H](O)COP(=O)(O)O | 5 | 74 | 49 |
| CCCCCCCCCCCCC(=O)OC[C@@H](O)COP(=O)([O-])OCC[N+](C)(C)C | 66 | 102 | 97 |
| CCCCCCCCCCCCOC[C@@H](O)COP(=O)([O-])CCC[N+](C)(C)C | 89 | 99 | 96 |
| CCCCCCCCCCOC[C@@H](O)COP(=O)([O-])CCC[N+](C)(C)C | 103 | 101 | 95 |
| CCCCCCCC/C=C\CCCCCCCCOP(=O)([O-])OCC[N+](C)(C)C | 8 | 105 | 59 |
| CCCCCCCC/C=C\CCCCCCCCOP(=O)(O)OCC[N+](C)(C)C | 79 | 101 | 100 |
| CCCCCCCCCCCCCCCCCCOC[C@H](O)COP(=O)([O-])CCC[N+](C)(C)C | 68 | 78 | 77 |

| Structure (SMILES) | Activity (Autotaxin (Homo sapiens) [1]) [%] | Activity (Autotaxin (Homo sapiens) [2]) [%] | Activity (Autotaxin (Homo sapiens) [3]) [%] |
| --- | --- | --- | --- |
| CCCCCCCCCCC(=O)OC[C@@H](O)COP(=O)([O-])OCC[N+](C)(C)C | 85 | 101 | 101 |
| CCCCCCCCCCCCCCCCCCC(=O)OC[C@@H](O)COP(=O)([O-])OCC[N+](C)(C)C | 59 | 111 | 99 |
| CCCCCCCCCCCCOC[C@H](O)COP(=O)([O-])CCC[N+](C)(C)C | 87 | 98 | 95 |
| CCCCCCCCCCCCCCOP(=O)([O-])OCC[N+](C)(C)C | 91 | 110 | 112 |
| CCCCCCCCCCCCCCCCCCOC[C@@H](O)COP(=O)([O-])CCC[N+](C)(C)C | 76 | 81 | 89 |
| CCCCCCCCC(=O)OC[C@@H](O)COP(=O)([O-])OCC[N+](C)(C)C | 101 | 94 | 81 |
| CCCCCCCCCCOC[C@H](O)COP(=O)([O-])CCC[N+](C)(C)C | 89 | 97 | 96 |
| CCCCCCCCCCCCCCOC[C@@H](O)COP(=O)([O-])CCC[N+](C)(C)C | 76 | 98 | 85 |
| CCCCCCCCCCCCCCCCCCP(=O)([O-])OCC[N+](C)(C)C | 44 | 110 | 96 |
| CCCCCCCCCCCCCCC(=O)OC[C@@H](O)COP(=O)([O-])OCC[N+](C)(C)C | 36 | 72 | 80 |
| CCCCCCCCCCCCCCCCCCOP(=O)([O-])OCC[N+](C)(C)C | 102 | 114 | 116 |
| CCCCCCCCCCCCCCCCOC[C@@H](O)COP(=O)([O-])CCC[N+](C)(C)C | 72 | 83 | 82 |
| CCCCCCCCCCCCCCCCCCOP(=O)([O-])NCC[N+](C)(C)C | 29 | 86 | 74 |
| CCCCCCCCCCCCCCOC[C@H](O)COP(=O)([O-])CCC[N+](C)(C)C | 80 | 97 | 95 |
| CCCCCCCCC/C=C/CCCCCCCOP(=O)([O-])NCC[N+](C)(C)C | 74 | 93 | 89 |
| CCCCCCCCCCCCCCCCCCCOC[C@@H](O)COP(=O)([O-])OCC[N+](C)(C)C | 44 | 92 | 86 |
| CCCCCCCCCCCCCCCCOP(=O)([O-])CCC[N+](C)(C)C | 91 | 97 | 94 |
